Screens deposited in PubChem BioAssay by several laboratories.
DSG3 Ab inh: inhibitors of pemphigus antibody binding to DSG3, primary screen, biochemical, bead-based, flow cytometry, scFv-GFP | 0.48% of 310,000 active | DSG3-coupled beads, scFv-anti-DSG3-GFP binding; stronger effect = lower value | binding (percent of control), % at 10 µM;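 active = binding more than 3 SD below its plate's average and above zero; inconclusive = below that plate limit but binding exactly zero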;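 note: hits lower antibody fragment binding to DSG3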
SENP1 inh: human SENP1 catalytic domain inhibitors, primary screen, biochemical, FRET, uHTS; 0.21% of 360,000 active; inhibition, % at 10 µM; recombinant SENP1 catalytic domain, CyPet-SUMO1-YPet FRET cleavage; AID 624204, 2012;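 active = inhibition at least 30% at 10 µM, raw YFP signal under a set limit, fluorescence ratio 0.5 to 1.5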;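 note: 0% = enzyme with DMSO and 100% = no enzyme wells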
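Material – human SENP1 catalytic domain · Input – SENP1 enzyme, 20 pM final · Compound dosing – single concentration of 10 µM compound, 0.5% DMSO final · Timing – enzyme reaction for 50 min at room temperature, dark · Measured by – FRET fluorescence in CFP and YFP emission channels · Control set – no-enzyme wells low, DMSO-plus-enzyme wells high control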
HNF4A DNA FP: change in binding of human HNF4A to DNA, primary screen, biochemical, fluorescence polarization, FITC-DNA; AID 1224865, 2016; activity change, % at 10 µM; 0.3% of 360,000 active; 1 h; in the data active = activity change above about 30%, passing the limit was not always enough
H9c2 protect: cardioprotection against H2O2-induced cell death, primary screen, uHTS, H9c2 cells, ATPLite luminescence. H9c2 cardiomyocytes, H2O2 injury protection, 2 h. protection from H2O2 cell death, % at 20 µM. 0.63% of 360,000 active;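 active = compounds giving at least 50% protection of heart cells from peroxide-induced death in the single-dose screen, raw or plate-pattern-corrected value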;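 note: 0% = DMSO wells with peroxide and 100% = DMSO wells without peroxide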
Exocytosis inh: LAMP-1 surface exposure blockers, TALL-104 cells – cell-based, flow cytometry, MLPCN library, primary screen; TALL-104 LAMP-1 surface exposure; cells stimulated with thapsigargin and PMA; inhibition, % at 10 µM; 0.66% of 360,000 active; AID 651702, 2012;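 active = inhibition above about 55%, limit read from the data; inconclusive = no clear call, values can overlap the other calls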
Myeloid diff 2: induction of myeloid progenitor differentiation, primary screen, cell-based, flow cytometry, MLPCN library; ER-HoxA9 myeloid progenitors, lysozyme-GFP differentiation; calls only at 10 µM; 1% of 360,000 active;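 active = normalized GFP-positive differentiation at or above the plate's own cutoff, the solvent-only control mean plus 3 SD; inconclusive = no clear call, values can overlap the other calls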;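 note: cells exposed to compound for four days before flow analysis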
HNF4A confirm: change in HNF4A binding to DNA, retest, confirmation, biochemical, fluorescence polarization, FITC-DNA; shares compounds with HNF4A DNA FP; 1 h; activity change, % at 12.5 µM; 99% of 210 active; AID 1224897, 2016; call rule not given here
Numbers without * were called inactive; i = inactive; ? = inconclusive; / = no result shown; + = active, no number. Compounds with a hit are over-represented: about 3% of the library has one in this group of screens.

SMILES	DSG3 Ab inh	SENP1 inh	HNF4A DNA FP	H9c2 protect	Exocytosis inh	Myeloid diff 2	HNF4A confirm
CC1CCN(c2ccc3c(c2)S(=O)(=O)c2ccccc2C3=O)CC1	102.9	-28.2	58.4*	-6.6	-6.4	i	71.5*
Cc1nc(CSc2nsc(/C=C/N(C)C)c2C#N)cs1	109.1	-11.2	70.2*	-2.5	-0.3	i	62.0*
O=S(=O)(NCCS(=O)(=O)N1CCN(c2ccccc2)CC1)c1ccccc1	/	-0.1	-1.0	-0.8	-2.5	?	/
C[C@H](CO)N1C[C@H](C)[C@H](CN(C)Cc2cccc(C(F)(F)F)c2)OCc2ccccc2-c2c(n(C)c3ccccc23)C1=O	/	-0.2	-5.5	-6.3	-4.2	i	/
Nc1ccc(S(=O)(=O)NC2(C(F)(F)F)NC(=O)N(c3ccccc3F)C2=O)cc1 (centres undefined)	120.6	2.2	-1.2	-9.3	-8.9	i	/
CC(NCC(=O)Nc1ccccc1C(=O)NC1CC1)c1ccco1 (centres undefined)	89.4	-0.5	1.1	8.5	2.9	i	/
CN(Cc1ccccc1)C(=O)CN1C(=O)NC(C)(c2ccc(Cl)cc2)C1=O (centres undefined)	113.7	1.5	2.1	-2.1	-3.5	i	/
O=C(Cc1cccc(C(F)(F)F)c1)NCC(=O)Nc1cc(Cl)ccc1Cl	/	1.0	1.8	-3.4	3.7	i	/
O=C(O)c1ccc(C(=O)C(=O)c2ccccc2)cc1	94.1	2.1	-3.7	0.7	0.8	i	/
COc1ccc(O)c(C(=O)c2coc(=N)c(C(=O)Nc3ccc(SC(F)F)cc3)c2)c1	106.6	-31.9	44.1*	-26.7	8.1	i	64.8*
O=C1C(=Cc2ccc(Cl)cc2)Cc2ccccc21	/	-0.4	1.3	/	-0.2	i	/
CC(=O)NCCNc1nc(NCC2CC2)nc2cc(-c3ccccc3)sc12	/	1.8	4.2	-0.4	5.7	i	/
COc1ccc(-n2c(O)c(C=Nc3ccccc3)c3ccccc3c2=O)cc1	105.7	-110.6	6.8	5.2	-0.5	/	/
CC/C(=C\c1oc2cc3ccccc3cc2[n+]1CC)Nc1ccccc1	343.7	-38.8	50.7*	-19.9	3.3	i	88.3*
CN1C(=O)/C(=C/C=C2\SCCN2C)N(C)C1=S	106.9	11.7	119.2*	0.1	-1.0	i	143.0*
COc1ccc(C(=O)/C=C/c2cn(CC(O)CN3CCOCC3)c3ccccc23)cc1 (centres undefined)	109.3	-25.1	42.0*	0.0	-2.2	i	75.4*
CN(C)c1ccc(C=C2C=C(c3ccccc3)OC2=O)cc1	110.1	24.2	55.3*	-15.6	-2.2	i	48.8*
CCOc1nc(C)cc(C)c1S(=O)(=O)c1cccc(Cl)c1	110.9	1.9	-3.1	-1.2	0.0	i	/
O=C(Cn1[nH]c(=O)c2ccccc2c1=O)OCC(=O)c1ccccc1	/	0.7	2.0	44.4	-1.3	i	/
Oc1ccc(/C=C/c2ccc3cccc(O)c3n2)cc1Br	96.7	-24.0	43.8*	-0.2	3.3	i	75.5*
O=C(N/N=C/c1cccnc1)c1cccc(NC(=O)c2ccc(Cl)cc2)c1	/	0.2	89.6*	-2.5	2.3	i	172.7*
NC(=O)C1CCN(c2ccc3c(c2)S(=O)(=O)c2ccccc2C3=O)CC1	104.0	-27.6	47.2*	9.2	-7.6	i	67.0*
CNC(C)c1cc(OC)ccc1OC (centres undefined)	99.9	3.0	1.1	3.0	-7.1	i	/
C=CCSc1nnc(C)c(/C=C/Nc2ccc(Cl)cc2)n1	116.4	-22.0	50.8*	7.0	-5.0	?	38.4*
CCN1CCN(C(c2cccs2)C(C)NC(=S)Nc2cccc(C)c2C)CC1 (centres undefined)	92.0	0.6	-1.4	4.5	-1.5	i	/
SMILES	DSG3 Ab inh	SENP1 inh	HNF4A DNA FP	H9c2 protect	Exocytosis inh	Myeloid diff 2	HNF4A confirm
O=C(NCCc1ccc(Cl)cc1)C(=O)Nc1cc2c3c(c1)CC(=O)N3CCC2	102.9	-0.8	0.1	42.3	-6.0	i	/
Cc1ccccc1NC(=O)COC(=O)c1ccc(S(C)(=O)=O)c([N+](=O)[O-])c1	95.7	3.1	3.2	-26.4	5.8	i	/
CC(C)CC1NC(=O)N(CC(=O)NC2CCCc3ccccc32)C1=O (centres undefined)	94.1	0.5	-2.4	4.8	-3.1	i	/
COCC(C)n1c(C)cc(C(=O)COC(=O)c2c(NC(C)=O)sc(C)c2C)c1C (centres undefined)	/	-0.6	37.4*	-7.4	1.4	i	50.8*
CCOc1ccc(CNC(=O)C2CCN(c3nnc(C)c4c(C)n(-c5ccc(C)cc5)nc34)CC2)cc1	114.4	2.3	45.2*	-19.6	43.1	i	49.8*
N#CCC(=O)N/N=C/c1ccc(N2N=C(c3ccccc3)CC2c2ccccc2)cc1 (centres undefined)	96.2	-25.0	49.9*	-2.3	53.4	+	35.3*
COCCNC(=O)c1cc(-c2ccccc2)sc1N	/	7.2	54.7*	/	12.9	i	85.2*
Cc1onc(-c2ccccc2)c1C(=O)Nc1sccc1C#N	94.7	-13.2	43.8*	-1.7	-2.8	i	65.1*
COc1ccc(/C=N/NC(=O)c2ccccc2OC)cc1COc1ccccc1[N+](=O)[O-]	/	3.0	83.0*	32.6	0.0	i	59.6*
CSc1nsc(/C=C/Nc2ccc(C(=O)O)cc2)c1C#N	89.6	-25.4	48.9*	0.1	6.0	i	45.2*
